According to ChEMBL document CHEMBL1649388, “Imidazo[2,1-b]thiazole carbohydrate derivatives: Synthesis and antiviral activity against Junin virus, agent of Argentine hemorrhagic fever” (Eur J Med Chem, 2011):

Tests used:
[1] = (§1) Cytotoxicity against african green monkey Vero cells after 48 hrs by MTT assay; format: cell-based, Chlorocebus sabaeus; conditions: chlorocebus sabaeus, Vero cells
Summary of the method: (§2)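 Confluent Vero cultures were exposed to a range of compound concentrations, three wells per concentration, for 48 h at 37 °C. Viability was read by MTT at 595 nm. CC₅₀ is the concentration reducing MTT signal by 50% versus untreated controls. Mean of three determinations.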

Junin virus [2] = experiment: Antiviral activity against Junin virus IV4454 infected in african green monkey Vero cells assessed as reduction in virus yield after 48 hrs by plaque assay; format: functional, organism-based; conditions: Mammarenavirus juninense
[3] = Selectivity index, ratio of CC50 for african green monkey Vero cells to EC50 for Junin virus IV4454 infected in african green monkey Vero cells; format: toxicity, cell-based; conditions: read-out: Selectivity Index
Vero = experiment: as §1; format: cell-based, Chlorocebus sabaeus; conditions: Chlorocebus sabaeus, Vero, 48 h; summary of the method: as §2
Junin virus [4] = experiment: Antiviral activity against Junin virus IV4454 infected in african green monkey Vero cells assessed as reduction in virus yield treated for 1.5 hrs before viral infection measured by plaque assay relative to control; format: functional, organism-based; conditions: Mammarenavirus juninense
Junin virus [5] = experiment: Antiviral activity against Junin virus IV4454 infected in african green monkey Vero cells assessed as reduction in virus yield at 50 to 200 uM treated for 1.5 hrs before viral infection measured by plaque assay relative to control; format: functional, Mammarenavirus juninense

SMILES	CC50 at 48 h [1] [µM]	EC50 (Junin virus [2]) [µM]	selectivity ratio [3]	IC50 (Vero) [µM]	inhibition (Junin virus [4])	fold change (FC) (Junin virus [5])
CO[C@@H]1[C@H]2OC(C)(C)O[C@H]2O[C@@H]1C(=O)c1cnc2sc(C(=O)c3ccc(Cl)cc3)cn12	371	0.8	464			
CC(=O)O[C@@H]1[C@H]2OC(C)(C)O[C@H]2O[C@@H]1C(=O)c1cnc2sc(C(=O)c3ccccc3)cn12	> 400	7.9	> 50.6			
CO[C@@H]1[C@H]2OC(C)(C)O[C@H]2O[C@@H]1C(=O)c1cn2cc(C(=O)c3ccc(Cl)cc3)nc2s1	> 400	11.9	> 33.6			
CO[C@@H]1[C@H]2OC(C)(C)O[C@H]2O[C@@H]1C(=O)c1cnc2sc(C(=O)c3ccc(F)cc3)cn12	> 400	78.3	> 5.1			
CC(=O)O[C@@H]1[C@H]2OC(C)(C)O[C@H]2O[C@@H]1C(=O)c1cnc2sc(C(=O)c3ccc(F)cc3)cn12	> 400	4.9	> 81.6			
CO[C@@H]1[C@H]2OC(C)(C)O[C@H]2O[C@@H]1C(=O)c1cn2cc(C(=O)c3ccccc3)nc2s1	> 400	12.3	> 32.5			
CC(=O)O[C@@H]1[C@H]2OC(C)(C)O[C@H]2O[C@@H]1C(=O)c1cnc2sc(C(=O)c3ccc(Cl)cc3)cn12	70	7.5	9.3			
COC1[C@@H](C(=O)c2cnc3sc(C(=O)c4ccccc4)cn23)O[C@@H]2OC(C)(C)O[C@H]12 (single isomer, unassigned)	> 400	18.5	> 21.6			
NC(=O)c1ncn([C@@H]2O[C@H](CO)[C@@H](O)[C@H]2O)n1 [RIBAVIRIN]		18.5	> 21.6	> 400		
CC(=O)O[C@@H]1[C@H]2OC(C)(C)O[C@H]2O[C@@H]1C(=O)c1cnc2sc(C(=O)c3ccc(Br)cc3)cn12	139	5.6	24.8			
CO[C@@H]1[C@H]2OC(C)(C)O[C@H]2O[C@@H]1C(=O)c1cn2cc(C(=O)c3ccc(F)cc3)nc2s1	> 400	2.9	> 138			
CO[C@@H]1[C@H]2OC(C)(C)O[C@H]2O[C@@H]1C(=O)c1cn2cc(C(=O)c3ccc(Br)cc3)nc2s1	351	4.3	81.6			
COC1[C@@H](C(=O)c2cnc3sc(C(=O)c4ccc(Br)cc4)cn23)O[C@@H]2OC(C)(C)O[C@H]12 (single isomer, unassigned)	295	1.1	268		Dose-dependent effect	15
